Assay [1] in a line: S. cerevisiae growth inhibition in permissive medium (OD615), pilot counter-assay for S. cerevisiae lifespan shortening project, permissive growth control (AID 705;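 active means growth inhibition above 25% in both replicates, a cutoff set 3 SD above the mean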). Conditions: OD615, 24 h, at 10 µM, active compounds read high. The method, boiled down: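 assay system = Saccharomyces cerevisiae strain carrying genetically modified DeaD replicative-lifespan system | medium = SC raffinose/galactose permissive medium | dosing = 10 µM single dose, 0.25% DMSO | schedule = 24 h compound exposure at 30 °C after 4 h pre-growth | measured by = OD at 615 nm | read-out basis = growth inhibition from lowered OD615 after 24 h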

Assay [2] is described as follows: S. cerevisiae growth inhibition in restrictive medium, OD615, pilot screen, restrictive growth control, yeast lifespan reduction project (AID 706;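 active means growth inhibition above a set limit, 3 SD over mean compound inhibition, in both replicates, cut at about 43% in these data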;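 further: modified DeaD lifespan yeast strain shifted to restrictive glucose medium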). Conditions: OD615, 48 h, at 10 µM, active compounds read high. The essentials:
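Buffer or medium: CSMM-D glucose medium. Material: genetically modified Saccharomyces cerevisiae, DeaD replicative lifespan assay strain. Times: 48 h compound exposure at 30 °C. Measured by: optical density at 615 nm.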

Assay [3] is described as follows: doxorubicin toxicity protection in MRP-1 cells – H69AR cells, CellTiter-Glo, duplicate, MRP-1 activator project, pilot screen (AID 807;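 active means viability increase at or above a cutoff of the median across tested compounds plus 3 SD, cut at about 8.5% in these data, passing the limit was not always enough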;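 further: compound pretreatment 18-22 h then 72 h combined with doxorubicin; 0% = doxorubicin alone and 100% = vehicle without doxorubicin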). Conditions: H69AR viability with doxorubicin, CellTiter-Glo luminescence; at 10 µM; active compounds read high. (ATP-based viability assays read luminescence as a measure of living cells.)
Assay [4] in a line: viability of PTEN-null HCT116 cells – cell-based, HCT116 clonal line, CellTiter-Glo, pilot screen (AID 824;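 active means viability at or below 27.92% in each of two runs, the all-compound median minus 4 SD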;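 further: 0% = 20 µM Hyamine control and 100% = vehicle cell control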). Conditions: HCT116 PTEN-deleted viability, 60 h, at 10 µM, active compounds read low.
Assay [5] is described as follows: RAM pathway blockade in budding yeast – dse1pr::URA3 reporter, 5-FOA selection, pilot screen (AID 869).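 Further: 0% = DMSO wells with no growth and 100% = 10 µM 1-NA-PP1 with full growth; RAM network block rescues cells from 5-FOA so hits raise OD615 growth.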 Conditions: S. cerevisiae dse1pr::URA3 5-FOA growth, OD615, 2 d; at 10 µM; active compounds read high; strain carries analog-sensitive mutant Cbk1 kinase.
Assay [6] can be described thus: RAM signaling pathway blockade in yeast – S. cerevisiae, Pdr1DBD-CYC8 efflux-inhibited sensitized strain, primary screen (AID 1298;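 active means RAM network inhibition above 8.4% in each of two replicates, 3 SD over the compound average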;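 further: 0% = DMSO untreated cells without growth and 100% = 10 µM 1-NA-PP1 full growth; higher means more yeast growth rescued from 5-FOA killing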). Conditions: S. cerevisiae cbk1-as DSE1-URA3 strain, 5-FOA growth OD615, 2 d; at 50 µM; active compounds read high.

Unmarked numbers belong to inactive results. Records with an inconclusive call do not appear. Calls of active or inactive are those of the source.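 How the source made its calls, unless noted: active means inhibition over a set limit, the all-compound mean plus 3 SD, in both replicate runs; inconclusive means over that limit in just one replicate run; inactive means at or under that limit in both runs.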

On to `O=C(O)c1ccc(N2C(=O)CC(Cc3ccccc3)C2=O)cc1` (stereo not given), for which the figures for the growth inhibition in assay [1] and in assay [2] were -3.14% and 2.02%, respectively. Also, the viability increase in assay [3] is -1.42%. The viability (in general, a read-out of living cells in per cent, often relative to untreated cells) in assay [4] is 100%. Further, the inhibition (in general, the drop in the measured response relative to a control, in per cent) in assay [5] was -0.025%. Also, the RAM network inhibition in assay [6] is 0.72%.
`CC(NC(=O)c1ccccc1O)c1ccccc1` (stereo not given): the figures for the growth inhibition in assay [1] and in assay [2] were 0.015% and -2.42%, respectively. Besides, the viability increase in assay [3] was 0.41%. The viability in assay [4] is 94.1%. Moreover, the inhibition in assay [5] was 0.1%. The RAM network inhibition in assay [6] was 0%.
As to `COc1ccc(OC)c2c(C)cc(N3CCCN(C)CC3)nc12`, the growth inhibition in assay [1] was 3.26%; in assay [2], -3.9%. Besides, in assay [3], the viability increase was -4.81%. Besides, in assay [4], the viability is 85.9%. For the same compound, the inhibition in assay [5] is 0.015%. In addition, the RAM network inhibition in assay [6] was 0%.
In the case of `O=C(NCc1ccco1)C1CCN(C(=O)Cc2ccccc2)CC1`, the growth inhibition was -8.46% in assay [1] and 4.75% in assay [2]. Moreover, in assay [3], the viability increase is -3.71%. Besides, the viability in assay [4] is 102%. For the same compound, the inhibition in assay [5] was 1.32%. In assay [6], the RAM network inhibition was 3.59%.
On to `Cc1nnc(NC(=O)CSc2nccn2-c2cccc(C)c2C)s1`, for which the figures for the growth inhibition in assay [1] and in assay [2] were -7.29% and 11.5%, respectively. Moreover, the viability increase in assay [3] was -5.19%. Moreover, the viability in assay [4] is 30.1%. In addition, the inhibition in assay [5] is 0.035%. The RAM network inhibition in assay [6] was 4.71%.
As for `CCNc1nc2c(c(=O)n(C)c(=O)n2C)n1Cc1ccc(Cl)cc1`, the growth inhibition in assay [1] was -6.92%; in assay [2], -2.02%. The viability increase in assay [3] is -2.02%. For the same compound, the viability in assay [4] is 58.3%. For the same compound, the inhibition in assay [5] is -0.48%. For the same compound, the RAM network inhibition in assay [6] is 1.98%.
On to `CCCC(=O)c1cc(F)c(N2CCN(CCC#N)CC2)cc1C`, for which the growth inhibition in assay [1] was -9.06%; in assay [2] it was -15.5%. In addition, in assay [3], the viability increase was -0.66%. Moreover, the viability in assay [4] is 93.6%. In assay [5], the inhibition was 2.97%. Further, the RAM network inhibition in assay [6] was 3.23%.
For the compound `Cc1cc(NC(=O)COC(=O)C2CCN(S(=O)(=O)c3ccc(Cl)cc3)CC2)no1`, the growth inhibition in assay [1] was 4.11%; in assay [2], -2.37%. For the same compound, in assay [3], the viability increase is -2.01%. Moreover, the viability in assay [4] is 98.9%. Moreover, in assay [5], the inhibition was 1.19%. Moreover, in assay [6], the RAM network inhibition was 1.38%.
In the case of `CCOc1cc(C2NC(=O)NC(C)=C2C(=O)OC(C)CC)cc(Br)c1O` (stereo not given), the growth inhibition in assay [1] was -4.09%; in assay [2], -10.5%. Moreover, the viability increase in assay [3] is -1.01%. In addition, in assay [4], the viability is 91.2%. In addition, the inhibition in assay [5] is 2.17%. For the same compound, in assay [6], the RAM network inhibition was 2.16%.
In the case of `Cc1cccc(-n2c(=O)[nH]c3c(C(N)=O)nc(-c4ccccc4Cl)nc32)c1`, the figures for the growth inhibition in assay [1] and in assay [2] were -7.62% and -0.18%, respectively. The viability increase in assay [3] is -7.67%. In assay [4], the viability was 11.7% (active). Moreover, in assay [5], the inhibition was 3.09%. Besides, the RAM network inhibition in assay [6] is 3.41%.
In the case of `Brc1ccc2ncnc(NCc3ccco3)c2c1`, the growth inhibition in assay [1] is 2.37%; in assay [2], 13%. Further, the viability increase in assay [3] was -7.68%. The viability in assay [4] was 35.5%. Also, the inhibition in assay [5] is 1.71%. Also, the RAM network inhibition in assay [6] was 4.76%.
As for `C=CCC1(O)C(=O)N2C(=C1C(=O)N1CCOCC1)c1ccccc1CC2(C)C` (stereo not given), the growth inhibition in assay [1] is 5.07%; in assay [2] it was -8.41%. Besides, in assay [3], the viability increase is -2.47%. For the same compound, the viability in assay [4] was 99.4%. Further, the inhibition in assay [5] was 0.41%. In addition, in assay [6], the RAM network inhibition is 2.11%.
Take `Cc1ccc(N=Cc2c(O)n(C)c(=O)n(C)c2=O)nc1`: the growth inhibition in assay [1] was 5.8%; in assay [2] it was 16.6%. The viability increase in assay [3] was 0.03%. Besides, the viability in assay [4] was 99.2%. The inhibition in assay [5] was 1.89%. Besides, the RAM network inhibition in assay [6] is -0.87%.
Turning to `CCOC(=O)c1c(NC(=O)OC)sc(C(=O)N(CC)CC)c1C`, the figures for the growth inhibition in assay [1] and in assay [2] were -14.6% and -12.4%, respectively. The viability increase in assay [3] was -1.31%. For the same compound, in assay [4], the viability was 93%. The inhibition in assay [5] was 1.47%. Also, in assay [6], the RAM network inhibition was 1.79%.
Take `COc1ccc(N2C(=O)CCC(C(=O)N3CCCCCC3)C2c2ccc(OC)c(OC)c2)cc1` (stereo not given): the growth inhibition in assay [1] was -2.31%; in assay [2] it was 12.9%. The viability increase in assay [3] was -1.38%. Also, the viability in assay [4] was 99%. In addition, the inhibition in assay [5] was 0.735%. For the same compound, in assay [6], the RAM network inhibition was 4.47%.
On to `CCOC(=O)N1CCN(C(=O)CN(C2CCCCC2)S(=O)(=O)c2ccc(C)cc2)CC1`, for which the growth inhibition in assay [1] was -13.9%; in assay [2], -3.6%. In addition, the viability increase in assay [3] was -4.47%. Moreover, in assay [4], the viability was 97.3%. For the same compound, the inhibition in assay [5] was 1.92%. Moreover, in assay [6], the RAM network inhibition is -1.07%.
With `COc1cccc(OCCOc2cccc(/C=N/n3cnnc3)c2)c1`, the growth inhibition in assay [1] is 6.03%; in assay [2], 21.9%. Besides, the viability increase in assay [3] was -2.71%. Moreover, in assay [4], the viability was 95.8%. The inhibition in assay [5] is 1.62%. Besides, the RAM network inhibition in assay [6] is 0.36%.
Turning to `Cc1ccc2nc(NC(=O)c3cccs3)sc2c1`, the figures for the growth inhibition in assay [1] and in assay [2] were -2.67% and 10.6%, respectively. The viability increase in assay [3] was -4.54%. Moreover, in assay [4], the viability is 69.2%. Further, the inhibition in assay [5] was 1.29%. Moreover, the RAM network inhibition in assay [6] is 4.15%.
`O=C(Nc1cccc(F)c1)Nc1ccccn1`: the figures for the growth inhibition in assay [1] and in assay [2] were -10.9% and -7.43%, respectively. Besides, the viability increase in assay [3] was -3.54%. The viability in assay [4] is 88.1%. Moreover, in assay [5], the inhibition was 0.385%. Moreover, the RAM network inhibition in assay [6] is -0.16%.
Consider `CCOC(=O)N1CCN(C(=O)c2ccc(CN(c3ccc(C)c(C)c3)S(C)(=O)=O)cc2)CC1`, for which the results for the growth inhibition in assay [1] and in assay [2] were -11.1% and -1.85%, respectively. For the same compound, the viability increase in assay [3] was -2.96%. Besides, the viability in assay [4] was 99.4%. Also, the inhibition in assay [5] was 0.115%. Moreover, in assay [6], the RAM network inhibition is 5.73%.

The values are drawn from PubChem BioAssay.
